# Assay results published in ChEMBL document CHEMBL4145496, “In vitro antiplasmodial efficacy of synthetic coumarin-triazole analogs” (Eur J Med Chem, 2018).
# The source made the active and inactive calls. No cut-off for these calls is given here.
# Tests used:
# Plasmodium falciparum = experiment: Antimalarial activity against chloroquine-sensitive Plasmodium falciparum 3D7 erythrocytic stage after 48 hrs by Giemsa staining-based microscopic analysis; type: functional, organism-based; details: 3D7, 48 h
# Procedure, shortened: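 Parasites kept in human O+ erythrocytes in RPMI 1640 with HEPES, NaHCO3, L-glutamine, gentamicin and Albumax II, under 3% O2/4% CO2/93% N2 at 37 °C. DMSO stocks (1 mg/ml) diluted into gentamicin-free RPMI. Graded concentrations for 48 h at 37 °C, medium changed at 24 h, in triplicate. Parasites counted per about 4000 erythrocytes on Giemsa thin smears. IC50 taken from semi-log plots.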
# [1] = Cytotoxicity against human HuH7 cells assessed as reduction in cell viability after 72 hrs by MTT assay; type: cell-based, Huh-7
# Procedure, shortened: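 Huh-7 monolayers grown in DMEM at 37 °C in 5% CO2. Cells seeded at about 20,000 per well and left 24 h, then given fresh medium containing 1, 10, 20, 30, 50 or 100 μg/mL compound for 72 h. Viability read by MTT, absorbance at 570 nm.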
# [2] = molecular target: DNA gyrase (Escherichia coli) (UniProt P0AES6+P0AES4); experiment: Inhibition of Escherichia coli DNA gyrase assessed as inhibition of enzyme-mediated supercoiling of relaxed pHOT1 DNA substrate at IC50 after 1 hr by ethidium bromide staining based agarose gel electrophoresis; type: protein-complex assay
IC50 (Plasmodium falciparum) [µg/mL],inhibition [2],SMILES,CC50 at 72 h [1] [µg/mL]
5,–,Cc1cc(=O)oc2cc(OCc3cn(-c4ccc(OC(F)(F)F)cc4)nn3)ccc12,> 100
8.94,–,Cc1cc(=O)oc2cc(OCc3cn(-c4ccccc4Cl)nn3)ccc12,> 100
2.23,–,Cc1cc(=O)oc2cc(OCc3cn(Cc4ccc([N+](=O)[O-])cc4)nn3)ccc12,> 100
11.1,–,COc1cc(-n2cc(COc3ccc4c(C)cc(=O)oc4c3)nn2)cc(OC)c1OC,> 100
12.8,–,Cc1cc(F)ccc1-n1cc(COc2ccc3c(C)cc(=O)oc3c2)nn1,> 100
10.6,–,Cc1cc(=O)oc2cc(OCc3cn(-c4ccnc5cc(Cl)ccc45)nn3)ccc12,> 100
4.16,–,CC(=O)Nc1ccc(-n2cc(COc3ccc4c(C)cc(=O)oc4c3)nn2)cc1,> 100
15.4,–,Cc1cc(=O)oc2cc(OCc3cn(-c4ccc(F)cc4F)nn3)ccc12,> 100
9.46,–,Cc1cc(=O)oc2cc(OCc3cn(-c4cccc(F)c4)nn3)ccc12,> 100
3.36,–,Cc1cc(=O)oc2cc(OCc3cn(CCO)nn3)ccc12,> 100
6.43,–,Cc1cc(=O)oc2cc(OCc3cn(-c4ccc(F)cc4)nn3)ccc12,> 100
1.82,–,Cc1cc(=O)oc2cc(OCc3c[nH]nn3)ccc12,> 100
3.3,–,COC(=O)Cn1cc(COc2ccc3c(C)cc(=O)oc3c2)nn1,> 100
7.43,–,Cc1cc(=O)oc2cc(OCc3cn(-c4ccc(F)c(Cl)c4)nn3)ccc12,> 100
6.4,–,Cc1cc(=O)oc2cc(OCc3cn(Cc4ccccc4)nn3)ccc12,> 100
6.86,–,Cc1cc(=O)oc2cc(OCc3cn(-c4ccccc4[N+](=O)[O-])nn3)ccc12,> 100
0.893,Active,Cc1cc(C)cc(-n2cc(COc3ccc4c(C)cc(=O)oc4c3)nn2)c1,> 100
2.48,–,Cc1cc(=O)oc2cc(OCc3cn(-c4ccccc4F)nn3)ccc12,> 100
1.5,Active,Cc1ccc(-n2cc(COc3ccc4c(C)cc(=O)oc4c3)nn2)c(Cl)c1,> 100
8.43,–,Cc1cc(=O)oc2cc(OCc3cn(-c4ccc(Cl)cc4)nn3)ccc12,> 100
4.56,–,Cc1cc(=O)oc2cc(OCc3cn(-c4ccc(Oc5ccccc5)cc4)nn3)ccc12,> 100
0.763,Active,COc1ccc(-n2cc(COc3ccc4c(C)cc(=O)oc4c3)nn2)c(OC)c1,> 100
